# Data published in PMC4911243 (Cancer research, 2016).
# Experiments:
# [1] = system: HES1 promoter occupancy in OE33 and 786-0 cells; assay: ChIP assay on the HES1 promoter; type: cell-based, human; details: DAPT 15 μM, IMR-1 25 μM
# In short: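 OE33 and 786-0 cells were exposed to DAPT, test compound or DMSO vehicle. Chromatin immunoprecipitation used the indicated antibodies against NTC components, and HES1 promoter occupancy was assessed.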
# [2] = system: Notch-independent cell lines (refractory to DAPT); assay: Colony formation assay, Notch-independent cell lines; type: cell-based, human; details: cells refractory to DAPT
# [3] = Plasma pharmacokinetic profile in mice; type: in vivo, male C57 BL/6 mice; details: for signal in plasma: after IMR-1 i.v. 2 mg/kg and i.p. 100 mg/kg, any time point
# In short: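 Male C57BL/6 mice received a single test compound dose, either 2 mg/kg i.v. or 100 mg/kg i.p. Plasma was analysed by mass spectrometry (m/z) for parent and acid metabolite. Metabolite PK parameters (Tmax, T1/2, CL, Vss) were calculated on the parent dose. Clearance was referenced to 90 mL/min/kg liver blood flow, and Vss to 0.7 L/kg total body water.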
# [4] = molecular target: Notch ternary complex (CSL, Notch1, Maml1 on DNA) (Homo sapiens, UniProt P46531); assay: in vitro Notch ternary complex; type: biochemical; details: for IC50: in vitro NTC assay, dose-response
# Notch ternary complex (CSL, Notch1, Maml1 on DNA), sequence (P46531 1754-2555 limits assumed): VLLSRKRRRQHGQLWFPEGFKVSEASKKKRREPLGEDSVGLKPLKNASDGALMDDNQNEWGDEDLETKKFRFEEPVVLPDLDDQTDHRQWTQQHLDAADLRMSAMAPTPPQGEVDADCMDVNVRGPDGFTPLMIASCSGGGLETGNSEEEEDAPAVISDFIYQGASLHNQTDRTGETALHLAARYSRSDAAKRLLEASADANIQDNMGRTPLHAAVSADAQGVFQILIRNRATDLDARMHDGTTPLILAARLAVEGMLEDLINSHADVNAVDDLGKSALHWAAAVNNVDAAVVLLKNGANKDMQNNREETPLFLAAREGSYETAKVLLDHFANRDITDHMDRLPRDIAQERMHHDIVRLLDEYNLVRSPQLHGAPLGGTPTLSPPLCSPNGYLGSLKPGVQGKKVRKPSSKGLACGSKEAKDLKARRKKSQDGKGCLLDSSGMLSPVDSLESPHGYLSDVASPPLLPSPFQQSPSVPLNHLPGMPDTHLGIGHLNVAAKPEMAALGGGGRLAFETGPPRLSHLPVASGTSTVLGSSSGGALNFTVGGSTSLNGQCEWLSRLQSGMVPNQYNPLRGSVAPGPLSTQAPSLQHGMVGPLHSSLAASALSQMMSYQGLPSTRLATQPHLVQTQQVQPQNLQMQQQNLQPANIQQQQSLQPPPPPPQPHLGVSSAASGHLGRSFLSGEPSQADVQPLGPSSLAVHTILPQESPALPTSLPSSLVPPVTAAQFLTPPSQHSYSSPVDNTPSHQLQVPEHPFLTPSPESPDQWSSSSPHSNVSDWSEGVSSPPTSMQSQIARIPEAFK
# Notch ternary complex (CSL, Notch1, Maml1 on DNA), sequence (Q06330 whole entry partner): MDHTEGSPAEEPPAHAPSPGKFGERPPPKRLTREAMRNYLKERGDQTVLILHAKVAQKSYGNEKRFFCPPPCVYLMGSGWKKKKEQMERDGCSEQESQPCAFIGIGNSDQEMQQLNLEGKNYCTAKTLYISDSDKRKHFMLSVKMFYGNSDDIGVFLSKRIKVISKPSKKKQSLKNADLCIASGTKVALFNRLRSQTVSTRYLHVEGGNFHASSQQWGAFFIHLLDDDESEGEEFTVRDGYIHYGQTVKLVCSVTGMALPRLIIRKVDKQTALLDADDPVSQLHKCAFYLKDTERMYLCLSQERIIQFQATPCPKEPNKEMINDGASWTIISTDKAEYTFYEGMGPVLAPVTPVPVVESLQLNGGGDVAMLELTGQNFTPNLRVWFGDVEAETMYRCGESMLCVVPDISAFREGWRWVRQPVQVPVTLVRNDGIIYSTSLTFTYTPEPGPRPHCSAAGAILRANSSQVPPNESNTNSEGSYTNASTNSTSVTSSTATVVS
# [5] = molecular target: Notch1 (NICD) (Homo sapiens, UniProt P46531); assay: Surface plasmon resonance, binding to NICD; details: for mode of binding to Notch1: SPR sensorgrams, dissociation to baseline; for Kd: SPR, equilibrium approach, 1:1 binding model, wild type NICD
# Notch1 (NICD), sequence (P46531 1754-2555 limits assumed): as the sequence (P46531 1754-2555 limits assumed) above
# In short: (§1)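 NICD (wild type or point mutant) was amine-coupled to a CM5 chip. Runs were on a Biacore T200 at 25 °C in 10 mM PBS pH 7.5 with 5% DMSO as running buffer. Signals were corrected against a DMSO control. Dissociation was followed under buffer flow. KD came from equilibrium response (Req) versus test compound concentration, fitted to a 1:1 binding model.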
# [6] = system: D. rerio (zebrafish); assay: Somite formation in zebrafish embryos; type: in vivo; details: embryos soaked in 40 μM IMR-1
# In short: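 Zebrafish embryos were exposed to test compound at 8 hpf and examined at 13 hpf in coronal view for somites. Controls were untreated, DMSO vehicle, and 100 pg human Notch1 intracellular domain mRNA-injected embryos. The percentage of embryos with somites was scored and compared by Fisher's exact test.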
# [7] = molecular target: NICD R2061A (Homo sapiens, UniProt P46531, R2060A); assay: Surface plasmon resonance, binding to mutated NICD; details: SPR
# NICD R2061A, sequence (P46531 1754-2555 R2060A): as the sequence (P46531 1754-2555 limits assumed) above, with R307A counted along it
# In short: as §1
# [8] = system: Notch target genes (Hes-1, Hey-L) in OE33 and 786-0 cells; assay: RT-qPCR analysis of Notch target genes; type: cell-based, human
# In short: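 OE33 and 786-0 cells were treated, then Hes-1 and Hey-L were measured by reverse transcription and TaqMan qPCR. Values were normalized to TBP and HPRT and expressed relative to vehicle (DMSO) control set to 1.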
# [9] = molecular target: NICD R2071A (Homo sapiens, UniProt P46531, R2070A); assay: Surface plasmon resonance, binding to mutated NICD; details: SPR
# NICD R2071A, sequence (P46531 1754-2555 R2070A): as the sequence (P46531 1754-2555 limits assumed) above, with R317A counted along it
# In short: as §1
# [10] = system: NICD in OE33 and 786-0 cells; assay: Western analysis of NICD levels; type: cell-based, human; details: Western analysis of lysates from ChIP assay cells
# In short: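 Lysates came from the same treated OE33 and 786-0 cells used for ChIP (DAPT 15 μM, test compound 25 μM, or DMSO). Western blots were probed with anti-Notch1, anti-cleaved Notch1 (Val1744) and anti-GAPDH antibodies.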
# [11] = molecular target: NICD R2105A (Homo sapiens, UniProt P46531, R2104A); assay: Surface plasmon resonance, binding to mutated NICD; details: SPR, R2105 substituted by alanine
# NICD R2105A, sequence (P46531 1754-2555 R2104A): as the sequence (P46531 1754-2555 limits assumed) above, with R351A counted along it
# In short: as §1
# [12] = system: patient-derived esophageal adenocarcinoma xenograft (EAC29 and EAC47); assay: Patient-derived esophageal adenocarcinoma xenograft; type: in vivo
# In short: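 Patient-derived esophageal adenocarcinoma tumors were grown in NSG mice to 200 mm3 before treatment began. Mice then received daily i.p. doses of test compound (15 mg/kg), comparator inhibitor (20 mg/kg) or DMSO vehicle. After 24 days, tumors were harvested. Notch target gene transcription was measured by RT-qPCR (TaqMan) and normalized to TBP and HPRT.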
# [13] = system: OE19 human esophageal adenocarcinoma cells; assay: OE19 xenograft model in nude mouse; type: in vivo; details: 15 mg/kg
# In short: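 Nude mice received 5 × 10^6 OE19 cells in the flank, and tumors developed over 4 weeks. Mice were treated with test compound at 15 mg/kg or DMSO control. Tumor establishment and body weight were monitored through treatment.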
# [14] = molecular target: NICD R2096A (Homo sapiens, UniProt P46531, R2095A); assay: Surface plasmon resonance, binding to mutated NICD; details: SPR, R2096 substituted by alanine
# NICD R2096A, sequence (P46531 1754-2555 R2095A): as the sequence (P46531 1754-2555 limits assumed) above, with R342A counted along it
# In short: as §1
# [15] = IMR-1A after IMR-1 i.p. 100 mg/kg, mice plasma
compound,measurement,setting,value
"C[C@H](NC(=O)Cc1cc(F)cc(F)c1)C(=O)N[C@H](C(=O)OC(C)(C)C)c1ccccc1 [DAPT, reference compound]",occupancy of Maml1 on the HES1 promoter,[1],decreased the occupancy
same,occupancy of Notch1 on the HES1 promoter,[1],decreased the occupancy
same,colony formation,[2],refractory
COc1cc(/C=C2/SC(=S)NC2=O)ccc1OCC(=O)O [IMR-1A],T1/2,[3]; [15],6.16 h
same,Tmax,[3]; [15],0.50 h
same,Vss relative to normal volume of total body water (0.7 L/kg),[3]; IMR-1A after IMR-1 i.v. 2 mg/kg,~ 4 fold
same,T1/2,"[3]; IMR-1A after IMR-1 i.v. 2 mg/kg, mice plasma",2.22 h
same,CL,"[3]; IMR-1A after IMR-1 i.v. 2 mg/kg, mice plasma, 2 mg/kg",7 mL/min/kg
same,time up to which plasma concentrations were quantifiable,[3]; after IMR-1 i.p. 100 mg/kg,up to 24 h
same,signal in plasma,[3],present
same,increase in potency with respect to IMR-1,[4]; in vitro NTC assay IC50,50 fold
same,IC50,[4],0.5 µM
same,mode of binding to Notch1,[5],"non-covalent, reversible binding"
same,Kd,[5],2.9 ± 0.6 µM
IMR-1,embryos with disruption of somite formation,[6],69.7%
same,Kd,[7]; NICD R2061A,35.6 µM
same,decrease in affinity relative to wild type NICD,[7]; R2061 replaced with alanine,approximately 5 fold
same,occupancy of Maml1 on the HES1 promoter,[1],decreased the occupancy
same,occupancy of Notch1 on the HES1 promoter,[1],did not affect the occupancy
same,Notch target gene transcription,"[8]; Hes-1, Hey-L, OE33 and 786-0",dose-dependent decrease
same,transcription of the housekeeping gene HPRT,[8]; treated cells,unaltered
same,signal in plasma,[3],no signal was detected
same,clinical signs,"[3]; single i.v. 2 mg/kg and i.p. 100 mg/kg, through last sample withdrawal",did not induce any clinical signs
same,Kd,[9]; NICD R2071A,38.7 µM
same,decrease in affinity relative to wild type NICD,[9]; R2071 replaced with alanine,approximately 5 fold
same,IC50,[4],26 µM
same,levels of NICD in cells,[10],does not change
same,effect of mutation on affinity,[11],No effect
same,"expression level of Notch target genes (Hes1, HeyL, Notch3) in excised tumors","[12]; after 24 days of treatment, both PDX models",dramatically reduced
same,weight loss or visible signs of adverse effects,[12]; daily i.p. 15 mg/kg,without any significant weight loss or other visible signs of adverse effects
same,PDX tumor growth,"[12]; daily i.p., IMR-1 15 mg/kg or DAPT 20 mg/kg, 24 days, vs DMSO",significantly abrogated growth
same,general toxicity upon in vivo treatment,"[12]; in vivo treatment, summary statement",no general toxicity was observed
same,adverse effects,[13],no observable adverse effects
same,tumor establishment,"[13]; nude mouse, OE19 cells, 4 weeks",readily blocks tumor establishment
same,body weight,[13]; throughout the treatment course,remained constant
same,colony formation,[2],equally resistant
same,effect of mutation on affinity,[14],No effect
same,mode of binding to Notch1,[5],"non-covalent, reversible binding"
same,Kd,[5],11 ± 3 µM
